Assays:
[1] = system: HeLa; experiment: Antiviral activity against K103N/Y181C mutant virus in the HeLa MAGI assay.; type: functional, cell-based, Homo sapiens
Summary of the method: (§1)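 Isogenic recombinant HIV-1 strains carrying the listed RT mutations were tested against the test compounds in HeLa MAGI indicator cells. Beta-galactosidase was quantified by activation of a chemiluminescent substrate 3 days after infection. IC50 was the concentration inhibiting 50% of the HIV-1-induced beta-galactosidase signal relative to untreated controls. It was determined for each recombinant virus.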

[2] = system: HeLa; experiment: Antiviral activity against Y188C mutant virus in the HeLa MAGI assay.; type: functional, cell-based, Homo sapiens; summary of the method: as §1
[3] = system: HeLa; experiment: Antiviral activity against V106A mutant virus in the HeLa MAGI assay.; type: functional, cell-based, Homo sapiens; summary of the method: as §1
[4] = system: HeLa; experiment: Antiviral activity against V106A/Y181C mutant virus in the HeLa MAGI assay.; type: functional, cell-based, Homo sapiens; summary of the method: as §1
[5] = system: HeLa; experiment: Antiviral activity against K103N mutant virus in the HeLa MAGI assay.; type: functional, cell-based, Homo sapiens; summary of the method: as §1
[6] = target: Human immunodeficiency virus type 1 reverse transcriptase (Human immunodeficiency virus 1, UniProt Q72547); experiment: Inhibitory activity against HIV-1 reverse transcriptase
Summary of the method: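 Recombinant HIV RT at 1 nM was combined with 40 nM Eu-chelate-labeled biotinylated DNA primer/RNA template and 100 nM Cy5-dUTP. Reactions were started with enzyme.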

[7] = system: HeLa; experiment: Antiviral activity against Y181C mutant virus in the HeLa MAGI assay.; type: functional, cell-based, Homo sapiens; summary of the method: as §1
[8] = system: HeLa; experiment: Antiviral activity against wild-type HIV-1 in the HeLa MAGI assay.; type: functional, cell-based; conditions: Homo sapiens
Summary of the method: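 HeLa MAGI cells were infected with isogenic recombinant HIV-1. After 3 days, β-galactosidase was quantified by chemiluminescent substrate activation. IC50 is the concentration inhibiting 50% of the HIV-1-induced β-galactosidase signal relative to untreated controls.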

[9] = system: HeLa; experiment: Antiviral activity against V108I/Y181C mutant virus in the HeLa MAGI assay.; type: functional, cell-based, Homo sapiens; summary of the method: as §1
[10] = system: MT4; experiment: Cell culture cytotoxicity against MT-4 cells.; type: functional, cell-based; conditions: Homo sapiens
Summary of the method: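 MT4 cells were exposed to compound in parallel with the 5-day HIV-1 strain 3B cytopathic-effect assay. Compound-induced cytotoxicity is reported as the cell culture cytotoxicity IC50 (CCIC50).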

[11] = system: HeLa; experiment: Antiviral activity against P236L mutant virus in the HeLa MAGI assay.; type: functional, cell-based, Homo sapiens; summary of the method: as §1
[12] = system: Human immunodeficiency virus 1; experiment: Antiviral activity against HIV-1 infected human MT-4 cells.; type: functional, organism-based; conditions: Human immunodeficiency virus 1, MT4
Summary of the method: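 HTLV-1-transformed MT4 cells were infected with HIV-1 strain 3B at 100× the amount giving a 50% drop in cell growth. They were cultured 5 days with a range of compound concentrations. IC50 is the concentration restoring 50% of infected-cell growth (cytopathic effect) relative to uninfected MT4 controls.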

[13] = system: HeLa; experiment: Antiviral activity against K103N/L100I mutant virus in the HeLa MAGI assay.; type: functional, cell-based, Homo sapiens; summary of the method: as §1
[14] = system: HeLa; experiment: Antiviral activity against E138K mutant virus in the HeLa MAGI assay.; type: functional, cell-based, Homo sapiens; summary of the method: as §1
[15] = system: HeLa; experiment: Antiviral activity against K103N/V108I mutant virus in the HeLa MAGI assay.; type: functional, cell-based, Homo sapiens; summary of the method: as §1
[16] = system: HeLa; experiment: Antiviral activity against V108I mutant virus in the HeLa MAGI assay.; type: functional, cell-based, Homo sapiens; summary of the method: as §1
[17] = system: HeLa; experiment: Antiviral activity against K103N/P225H mutant virus in the HeLa MAGI assay.; type: functional, cell-based, Homo sapiens; summary of the method: as §1
[18] = system: HeLa; experiment: Antiviral activity against G190A mutant virus in the HeLa MAGI assay.; type: functional, cell-based, Homo sapiens; summary of the method: as §1
[19] = target: Human immunodeficiency virus type 1 reverse transcriptase (Human immunodeficiency virus 1) (UniProt Q72547); experiment: Inhibitory activity against HIV-1 reverse transcriptase; no significant activity uM
Summary of the method: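 Recombinant HIV RT at 1 nM was added to start 50 µL reactions. Cy5-dUMP incorporation was followed for 30 min by time-resolved energy transfer (excitation 340 nm, emission 665 nm).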

N#Cc1c(N)cccc1S(=O)(=O)c1cc(Cl)cc(Cl)c1
IC50 [1]: > 50 µM | IC50 [2]: 140 nM | IC50 [3]: 6.2 nM | IC50 [4]: 1800 nM | IC50 [5]: 8300 nM | IC50 [6]: 30 nM | IC50 [7]: 50 µM | IC50 [8]: 37 nM | IC50 [9]: 58 µM | IC50 [10]: > 200 µM | IC50 [11]: 2.5 nM | IC50 [12]: 70 nM | IC50 [13]: 5.5 µM | IC50 [14]: 85 nM | IC50 [15]: 4 µM | IC50 [16]: 47 nM | IC50 [17]: 3.8 µM | IC50 [18]: 84 nM

Cc1cc(C)cc(S(=O)(=O)c2cccc(N)c2C#N)c1
IC50 [1]: > 50 µM | IC50 [2]: 210 nM | IC50 [3]: 2.4 nM | IC50 [4]: 490 nM | IC50 [5]: 1100 nM | IC50 [7]: 14 µM | IC50 [8]: 11 nM | IC50 [9]: 13 µM | IC50 [10]: > 200 µM | IC50 [11]: 5 nM | IC50 [12]: 10 nM | IC50 [13]: 3 µM | IC50 [14]: 17 nM | IC50 [15]: 4.8 µM | IC50 [16]: 17 nM | IC50 [17]: 3.3 µM | IC50 [18]: 30 nM

Cc1cc(Cl)cc(S(=O)(=O)c2cccc(N)c2C#N)c1
IC50 [1]: > 50 µM | IC50 [2]: 400 nM | IC50 [3]: 2.8 nM | IC50 [4]: 210 nM | IC50 [5]: 3600 nM | IC50 [6]: 5 nM | IC50 [7]: 14 µM | IC50 [8]: 15 nM | IC50 [9]: 13 µM | IC50 [10]: > 200 µM | IC50 [11]: 10 nM | IC50 [12]: 30 nM | IC50 [13]: 20 µM | IC50 [14]: 15 nM | IC50 [15]: 33 µM | IC50 [16]: 17 nM | IC50 [17]: 19 µM | IC50 [18]: 40 nM

N#Cc1c(N)cccc1S(=O)(=O)c1cccc2ccccc12
IC50 [1]: > 50 µM | IC50 [2]: 180 nM | IC50 [3]: 5.4 nM | IC50 [4]: 230 nM | IC50 [5]: 2300 nM | IC50 [6]: 1000 nM | IC50 [7]: 29 µM | IC50 [8]: 14 nM | IC50 [9]: 66 µM | IC50 [10]: > 200 µM | IC50 [11]: 2 nM | IC50 [12]: 3320 nM | IC50 [13]: 1.7 µM | IC50 [14]: 68 nM | IC50 [15]: 3.5 µM | IC50 [16]: 30 nM | IC50 [17]: 2.8 µM | IC50 [18]: 200 nM

Cc1ccnc2c1NC(=O)c1cccnc1N2C1CC1 [NEVIRAPINE]
IC50 [1]: > 50 µM | IC50 [2]: 2200 nM | IC50 [3]: ~10000 nM | IC50 [4]: > 10000 nM | IC50 [5]: 7100 nM | IC50 [7]: > 10 µM | IC50 [8]: 89 nM | IC50 [9]: > 10 µM | IC50 [11]: 56 nM | IC50 [13]: 10 µM | IC50 [14]: 72 nM | IC50 [15]: 21 µM | IC50 [16]: 340 nM | IC50 [17]: 10 µM | IC50 [18]: > 10000 nM

O=C1Nc2ccc(Cl)cc2[C@@](C#CC2CC2)(C(F)(F)F)O1 [EFAVIRENZ]
IC50 [1]: 0.042 µM | IC50 [2]: 1.2 nM | IC50 [3]: 1.5 nM | IC50 [4]: 3.3 nM | IC50 [5]: 24 nM | IC50 [7]: 0.0018 µM | IC50 [8]: 0.9 nM | IC50 [9]: 0.0033 µM | IC50 [11]: 0.5 nM | IC50 [13]: 1.6 µM | IC50 [14]: 0.8 nM | IC50 [15]: 0.074 µM | IC50 [16]: 1.4 nM | IC50 [17]: 0.13 µM | IC50 [18]: 6.4 nM

Cc1ccccc1Sc1cccc(N)c1C#N
IC50 [10]: > 40 µM | IC50 [12]: 16000 nM | NS [19]: no significant activity

COc1cc(C(F)(F)F)cc(S(=O)(=O)c2cccc(N)c2C#N)c1
IC50 [1]: > 50 µM | IC50 [2]: 400 nM | IC50 [3]: 13 nM | IC50 [4]: 2100 nM | IC50 [5]: 10500 nM | IC50 [6]: 40 nM | IC50 [7]: 36 µM | IC50 [8]: 63 nM | IC50 [9]: 36 µM | IC50 [10]: 164 µM | IC50 [11]: 7 nM | IC50 [12]: 90 nM | IC50 [13]: 5 µM | IC50 [14]: 80 nM | IC50 [15]: 10 µM | IC50 [16]: 120 nM | IC50 [17]: 5.5 µM | IC50 [18]: 660 nM

COc1cc(C)cc(S(=O)(=O)c2cccc(N)c2C#N)c1
IC50 [1]: > 50 µM | IC50 [2]: 300 nM | IC50 [3]: 2.9 nM | IC50 [4]: 420 nM | IC50 [5]: 1800 nM | IC50 [6]: 10 nM | IC50 [7]: 13 µM | IC50 [8]: 14 nM | IC50 [9]: 14 µM | IC50 [10]: 94 µM | IC50 [11]: 8 nM | IC50 [12]: 50 nM | IC50 [13]: 19 µM | IC50 [14]: 29 nM | IC50 [15]: 16 µM | IC50 [16]: 29 nM | IC50 [17]: 7.8 µM | IC50 [18]: 87 nM

Cc1cc(Br)cc(S(=O)(=O)c2cccc(N)c2C#N)c1
IC50 [1]: > 50 µM | IC50 [2]: 1700 nM | IC50 [3]: 1.5 nM | IC50 [4]: 77 nM | IC50 [5]: 970 nM | IC50 [6]: 3 nM | IC50 [7]: 10 µM | IC50 [8]: 9 nM | IC50 [9]: 18 µM | IC50 [10]: 133 µM | IC50 [11]: 11 nM | IC50 [12]: 20 nM | IC50 [13]: 16 µM | IC50 [14]: 15 nM | IC50 [15]: 15 µM | IC50 [16]: 11 nM | IC50 [17]: 13 µM | IC50 [18]: 31 nM

N#Cc1c(N)cccc1S(=O)(=O)c1cccc(Cl)c1
IC50 [6]: 400 nM | IC50 [10]: > 200 µM | IC50 [12]: 590 nM

COc1cccc(S(=O)(=O)c2cccc(N)c2C#N)c1
IC50 [6]: 600 nM | IC50 [10]: > 200 µM | IC50 [12]: 900 nM

N#Cc1c(N)cccc1S(=O)(=O)c1ccccc1Br
IC50 [6]: 12000 nM | IC50 [10]: 40 µM | IC50 [12]: 5000 nM

COc1ccccc1[S+]([O-])c1cccc(N)c1C#N (stereo not drawn)
IC50 [6]: 12000 nM | IC50 [10]: > 200 µM | IC50 [12]: 4800 nM

N#Cc1c(N)cccc1Sc1ccccc1
IC50 [6]: 8700 nM | IC50 [10]: 168 µM | IC50 [12]: 14600 nM

N#Cc1ccc(Sc2cccc(N)c2C#N)cc1
IC50 [6]: > 19000 nM | IC50 [10]: > 200 µM | IC50 [12]: 43800 nM

N#Cc1ccc([S+]([O-])c2cccc(N)c2C#N)cc1 (stereo not drawn)
IC50 [6]: > 23000 nM | IC50 [10]: > 200 µM | IC50 [12]: > 200000 nM

Cc1cccc([S+]([O-])c2cccc(N)c2C#N)c1 (stereo not drawn)
IC50 [6]: 10000 nM | IC50 [10]: > 200 µM | IC50 [12]: 29200 nM

COc1cc([S+]([O-])c2cccc(N)c2C#N)cc(C(F)(F)F)c1 (stereo not drawn)
IC50 [6]: 900 nM | IC50 [10]: 108 µM | IC50 [12]: 2070 nM

COc1ccccc1S(=O)(=O)c1cccc(N)c1C#N
IC50 [6]: 1400 nM | IC50 [10]: 146 µM | IC50 [12]: 600 nM

From ChEMBL document CHEMBL1134494, “2-Amino-6-arylsulfonylbenzonitriles as non-nucleoside reverse transcriptase inhibitors of HIV-1” (J Med Chem, 2001)
